The source of these data is ChEMBL document CHEMBL3865830, “Multifunctional diamine AGE/ALE inhibitors with potential therapeutical properties against Alzheimer's disease” (Eur J Med Chem, 2016).

A short description of data set [1]: Antioxidant activity assessed as inhibition of AAPH-induced peroxyl radical generation measured as trolox equivalent at 10 uM preincubated for 30 mins followed by AAPH addition measured evey 60 secs for 60 cycles by ORAC-FL assay. It is filed as functional. Conditions: in the assay text read “90 secs” for “60 secs”. The method, boiled down: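 Fluorescein (12 nM) preincubated with compound (1-20 µM) or Trolox standard (1-50 µM) in D-PBS, at least 30 min at 37 °C. Reaction started with AAPH (30 mM). Fluorescence (ex 485/em 520 nm) read every 90 s for 60 cycles. Net AUC is converted to Trolox equivalents via the Trolox calibration line. Values are reported at 10 µM, from at least three independent experiments in triplicate.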

Data set [2] in a line: Reactive carbonyl species trapping activity of compound assessed as MGO adduct formation at 10 mM preincubated for 24 hrs with MGO measured after 1 hr by LCMS analysis. Conditions: 10000 µM. It is filed as physicochemical.
The next data set is filed under the species Rattus norvegicus. In words: Cytotoxicity against rat […] PC12 cells assessed as reduction in cell viability at 10 to 100 uM after 24 hrs by WST8-based CCK8 assay. It is filed as toxicity. Conditions: pc-12, 24 h. The method, boiled down: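 PC12 Adh cells (rat pheochromocytoma-derived) grown in F-12K with 2.5% FBS, 15% horse serum and pen/strep at 37 °C, 5% CO2. Seeded at 5×10^3 cells/well; treated at 80% confluency with 10 or 100 µM for 24 h. 10% DMSO served as positive cytotoxicity control. CCK-8 added for 1 h at 37 °C, absorbance read at 450 nm. Viability given as % of untreated cells; at least three experiments in triplicate.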
Background: Formazan colour is commonly taken as a measure of viable cells.

Data set [3] can be described thus: Metal chelating activity of compound assessed as compound-Cu2+ complex formation at 2 mM after 10 mins in presence of CuSO4.5H2O by complexometric indicator murexide based UV-Vis spectrophotometric analysis. To be noted: 2000 µM. It is filed as physicochemical. The method in brief:
(§1)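 Compound (0.02-2 mM) incubated with CuSO4 (120 µM) for 10 min at rt, in 10 mM hexamine/HCl with 10 mM KCl (pH 5.0), or in buffer/MeOH 75:25 for poorly soluble compounds. Murexide added, 1 min more. The A485/A520 ratio gives free Cu2+ from a CuSO4 calibration curve (0-125 µM). % chelation is taken by difference from the no-compound control; triplicates.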

Data set [4] can be described thus: Metal chelating activity of compound assessed as compound-Cu2+ complex formation at 0.08 mM after 10 mins in presence of CuSO4.5H2O by complexometric indicator murexide based UV-Vis spectrophotometric analysis. It is filed as physicochemical. To be noted: 80 µM. The method in brief:
as §1

Data set [5] is described as follows: Metal chelating activity of compound assessed as compound-Cu2+ complex formation at 1 mM after 10 mins in presence of CuSO4.5H2O by complexometric indicator murexide based UV-Vis spectrophotometric analysis. It is filed as physicochemical. Conditions: 1000 µM. The method, boiled down:
as §1

The nature of data set [6]: Reactive carbonyl species trapping activity of compound assessed as MGO adduct formation at 10 mM preincubated for 24 hrs with MGO measured after 0.5 hrs by LCMS analysis. It is filed as physicochemical. To be noted: 10000 µM.
Data set [7] in a line: Reactive carbonyl species trapping activity of compound assessed as MDA adduct formation at 10 mM preincubated for 24 hrs with MDA measured after 1 hr by LCMS analysis. It is filed as physicochemical. Conditions: 10000 µM.
The nature of data set [8]: Reactive carbonyl species trapping activity of compound assessed as MGO adduct formation at 10 mM preincubated for 24 hrs with MGO measured after 24 hrs by LCMS analysis. It is filed as physicochemical. Conditions: 10000 µM.
Data set [9] in a line: Metal chelating activity of compound assessed as compound-Cu2+ complex formation at 0.1 mM after 10 mins in presence of CuSO4.5H2O by complexometric indicator murexide based UV-Vis spectrophotometric analysis. To be noted: 100 µM. It is filed as physicochemical. The method, boiled down: as §1
A short description of data set [10]: Metal chelating activity of compound assessed as compound-Cu2+ complex formation at 0.02 mM after 10 mins in presence of CuSO4.5H2O by complexometric indicator murexide based UV-Vis spectrophotometric analysis. To be noted: 20 µM. It is filed as physicochemical. The method, boiled down: as §1
Data set [11] in a line: Metal chelating activity of compound assessed as compound-Cu2+ complex formation at 0.05 mM after 10 mins in presence of CuSO4.5H2O by complexometric indicator murexide based UV-Vis spectrophotometric analysis. It is filed as physicochemical. To be noted: 50 µM. The method, boiled down: as §1
A short description of data set [12]: Reactive carbonyl species trapping activity of compound assessed as MDA adduct formation at 10 mM preincubated for 24 hrs with MDA measured after 24 hrs by LCMS analysis. It is filed as physicochemical. Conditions: 10000 µM.
Data set [13] can be described thus: Reactive carbonyl species trapping activity of compound assessed as MGO adduct formation at 10 mM preincubated for 24 hrs with MGO measured after 5 hrs by LCMS analysis. It is filed as physicochemical. Conditions: 10000 µM.
The nature of data set [14]: Reactive carbonyl species trapping activity of compound assessed as MGO adduct formation at 10 mM preincubated for 24 hrs with MGO measured after 0.25 hrs by LCMS analysis. Conditions: 10000 µM. It is filed as physicochemical.
Data set [15] in a line: Metal chelating activity of compound assessed as compound-Cu2+ complex formation at 0.5 mM after 10 mins in presence of CuSO4.5H2O by complexometric indicator murexide based UV-Vis spectrophotometric analysis. To be noted: 500 µM. It is filed as physicochemical. The method in brief:
as §1

Data set [16] can be described thus: Reactive carbonyl species trapping activity of compound assessed as MDA adduct formation at 10 mM preincubated for 24 hrs with MDA measured after 0.25 hrs by LCMS analysis. It is filed as physicochemical. To be noted: 10000 µM.
A short description of data set [17]: Reactive carbonyl species trapping activity of compound assessed as MGO adduct formation at 10 mM preincubated for 24 hrs with MGO measured after 15 mins by LCMS analysis. It is filed as physicochemical. To be noted: 0.25 h, 10000 µM.
Data set [18] in a line: Metal chelating activity of compound assessed as compound-Cu2+ complex formation at 200 uM after 10 mins in presence of CuSO4.5H2O by complexometric indicator murexide based UV-Vis spectrophotometric analysis. It is filed as physicochemical. The method in brief: as §1
Data set [19] in a line: Reactive carbonyl species trapping activity of compound assessed as MDA adduct formation at 10 mM preincubated for 24 hrs with MDA measured after 5 hrs by LCMS analysis. To be noted: 10000 µM. It is filed as physicochemical.
The nature of data set [20]: Reactive carbonyl species trapping activity of compound assessed as MDA adduct formation at 10 mM preincubated for 24 hrs with MDA measured after 0.5 hrs by LCMS analysis. It is filed as physicochemical. Conditions: 10000 µM.

Regarding `NCCC(=O)N[C@@H](Cc1c[nH]cn1)C(=O)O`, in data set [1], the Activity (umolequiv/umol) is 0.08.

On to `Cc1c(C)c2c(c(C)c1O)CCC(C)(C(=O)O)O2` (centres undefined), for which the Activity (umolequiv/umol) in data set [1] is 1.

With `Cl.Cl.NCC(N)CC(=O)N1CCN(C(=O)CCn2cccc(O)c2=O)CC1` (centres undefined), the Activity (umolequiv/umol) in [1] worked out at 0.58. The Activity in [2] is given as 99%; in the data set listed under Rattus norvegicus, “Toxic”; in data set [3] it was 78.98%; in data set [4], 27.53%; in data set [5], 75.14%; in data set [6] it was 97%. Further, the Activity came out at 87% in data set [7]; 99% in data set [8]; 30.74% in [9]; 10.33% in [10]; 18.5% in data set [11]; 91% in data set [12]. The Activity in data set [13] was determined as 99%; in data set [14] it was 99%; in data set [15], 68.5%; in data set [16], 75%; in [17], 99%; in [18], 50.25%. In addition, the Activity in [19] amounted to 92%.

As to `CC(C)(C)OC(=O)NCC(CCCCNC(=O)CCn1cccc(O)c1=O)NC(=O)OC(C)(C)C.Cl.Cl` (centres undefined), the Activity in data set [3] is listed as 94.72%; in data set [4] it was 30.19%; in data set [5] it was 89.96%; in data set [9], 34.48%; in data set [10], 11.08%; in [11], 19.87%. In addition, the Activity in [15] worked out at 76.54%; in [18], 54.61%.

As for `Cl.Cl.NCC(N)CCCCNC(=O)CCn1cccc(OCc2ccccc2)c1=O` (centres undefined), the Activity in data set [3] was 67.84%; in [4], 19.27%; in data set [5], 61.48%; in data set [9], 21.41%; in data set [10], 6.59%; in data set [11], 12.05%. Besides, the Activity in data set [15] amounted to 51.43%; in data set [18] it was 33.91%.

As for `COc1cc(/C=C/C(=O)N2CCN(C(=O)CCC(N)CN)CC2)ccc1O.Cl.Cl` (centres undefined), the Activity (umolequiv/umol) in [1] turned out to be 2.05. The Activity entry is “Non-Toxic” in the data set listed under Rattus norvegicus; 81.81% in data set [3]; 22.44% in data set [4]; 71.51% in data set [5]; 28.75% in data set [9]; 3.3% in [10]. The Activity in data set [11] is on record as 14.92%; in data set [15] it was 61.66%; in [18], 45.61%.

Turning to `NCCN` [ETHYLENEDIAMINE], the Activity was 100% in [3]; 64.61% in data set [4]; 100% in data set [5]; 69.82% in data set [9]; 18.81% in data set [10]; 44.49% in [11]. Moreover, the Activity in [15] and in data set [18] was 100% in each case.

On to `NCCC(=O)N[C@@H](Cc1cnc[nH]1)C(=O)O` [CARNOSINE], for which the Activity in [3] was determined as 41.7%; in data set [20] it was 32%; in data set [4], 0.38%; in data set [5], 16.92%; in data set [6], 51%; in data set [7], 40%. Further, the Activity is 59% in data set [8]; 0.72% in data set [9]; 0.73% in data set [10]; 0% in [11]; 66% in data set [12]; 58% in data set [13]. Moreover, the Activity was determined as 46% in data set [14]; 5.39% in data set [15]; 23% in data set [16]; 46% in [17]; 1.53% in data set [18]; 38% in [19].

Regarding `Cl.Cl.NCC(N)CCCCNC(=O)CCn1cccc(O)c1=O` (centres undefined), the Activity (umolequiv/umol) in data set [1] amounted to 1.21. Further, the Activity entry in the data set listed under Rattus norvegicus is on record as “Non-Toxic”; in data set [3], 87.04%; in data set [4], 34.87%; in data set [5], 85.56%; in data set [6] it was 96%; in data set [7], 69%. Also, the Activity in data set [8] is 100%; in data set [9], 41.17%; in data set [10] it was 12.05%; in data set [11], 24.51%; in [12], 95%; in [13], 99%. Besides, the Activity in [14] is given as 98%; in data set [15] it was 81.17%; in data set [16], 65%; in [17], 98%; in data set [18], 62.77%; in data set [19], 73%.

For the molecule `Cl.Cl.NCC(N)CCCCNC(=O)c1cc(O)c(O)c(O)c1` (centres undefined), in data set [1], the Activity (umolequiv/umol) turned out to be 2.59. Further, the Activity in data set [2] is given as 93%; in the data set listed under Rattus norvegicus, “Non-Toxic”; in [3] it was 88.48%; in data set [20], 80%; in data set [4], 50.28%; in [5], 93.82%. Besides, the Activity is recorded as 84% in [7]; 95% in data set [8]; 61.98% in [9]; 14.24% in data set [10]; 31.34% in [11]; 81% in data set [12]. In addition, the Activity was found to be 89% in data set [13]; 90% in data set [14]; 93.72% in [15]; 90% in data set [17]; 87.39% in data set [18]; 87% in data set [19].

With `CCCCN1CCN(C(=O)C(N)CN)CC1.Cl.Cl` (centres undefined), the Activity amounted to 70% in data set [2]; 62.53% in data set [3]; 65% in data set [20]; 14.87% in [4]; 53.27% in data set [5]; 100% in data set [8]. Also, the Activity in data set [9] came out at 16.55%; in [10] it was 3.22%; in [11], 10.28%; in data set [12], 62%; in data set [13], 93%; in data set [14], 59%. Further, the Activity in data set [15] amounted to 43.56%; in [16], 62%; in [17] it was 59%; in data set [18] it was 27.68%; in [19] it was 77%.
